Our source for the CD50 and IC50 values is ChEMBL document CHEMBL1124947, “Cationic antiprotozoal drugs. Trypanocidal activity of 2-(4'-formylphenyl)imidazo[1,2-a]pyridinium guanylhydrazones and related derivatives of quaternary heteroaromatic compounds” (J Med Chem, 1990).

Common to all, as to format: functional
The subject of assay [1] is Mus musculus. Nature of the assay: Trypanocidal Activity at I.C.E. value 0.74 when administered subcutaneously. The procedure, abridged: (§1)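 Mice, in groups of five per dose, were given a standard inoculum of blood-stage T. rhodesiense that is lethal to all untreated controls, then dosed subcutaneously. Usually 11 dose levels were used (2^n × 0.42 mg/kg).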
Assay [2] deals with Mus musculus. The experiment in a line: Trypanocidal Activity at I.C.E. value 0.61 when administered perorally.
Assay [3] has as its system Mus musculus. Nature of the assay: Trypanocidal Activity at I.C.E. value 0.60 when administered subcutaneously. The procedure, abridged: as §1
In assay [4] the test system is Mus musculus. Nature of the assay: Trypanocidal Activity at I.C.E. value 0.41 when administered subcutaneously. The essentials: (§2)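 Blood-stage T. rhodesiense infection came from a standard inoculum lethal to all untreated mice. Drug was given by subcutaneous injection to groups of five mice. Survival beyond 30 days counted as cure. […] Sub-curative doses scored 0, and data were normalized at each dose.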

Assay [5] concerns Mus musculus. Nature of the assay: Trypanocidal Activity at I.C.E. value 0.57 when administered subcutaneously. The procedure, abridged: as §1
Assay [6] concerns Mus musculus. The experiment in a line: Trypanocidal Activity at I.C.E. value 0.40 when administered perorally.
The test system of assay [7] is Mus musculus. The experiment in a line: Trypanocidal Activity at I.C.E. value 0.84 when administered subcutaneously. The essentials: as §1
Assay [8] concerns Mus musculus. Nature of the assay: Trypanocidal Activity at I.C.E. value 0.35 when administered perorally.
The subject of assay [9] is Mus musculus. The experiment in a line: Trypanocidal Activity at I.C.E. value 0.67 when administered subcutaneously. The essentials:
as §1

Assay [10] has as its system Trypanosoma brucei rhodesiense. The experiment in a line: In Vitro measurement of inhibition of Leucine uptake in cell culture of Trypanosoma rhodesiense. The settings on record: read-out: ID50 (the source's name). The procedure, abridged: (§3)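 Trypanosomes harvested from infected rats, cultured 3 h with several concentrations of drug, usually 0.1–100 µg/mL. Radiolabeled L-leucine uptake measured. ID50 is the concentration in µg/mL giving 50% inhibition of incorporation.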

For assay [11], the system named is Trypanosoma brucei rhodesiense. Nature of the assay: In Vitro measurement of inhibition of thymidine uptake in cell culture of Trypanosoma rhodesiense. The settings on record: read-out: ID50 (the source's name). The essentials: (§4)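 Parasites harvested from infected rats and incubated 3 h across a drug concentration series, usually 0.1–100 µg/mL. Incorporation of radiolabeled thymidine measured. ID50 is the concentration (µg/mL) producing 50% inhibition.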

Assay [12] concerns Mus musculus. Nature of the assay: Trypanocidal Activity at I.C.E. value 0.63 when administered perorally.
Assay [13] has as its system Mus musculus. The experiment in a line: Trypanocidal Activity at I.C.E. value 0.54 when administered subcutaneously. The procedure, abridged: as §2
Assay [14] relates to Mus musculus. The experiment in a line: Trypanocidal Activity at I.C.E. value 0.48 when administered perorally.
Assay [15] concerns Mus musculus. The experiment in a line: Trypanocidal Activity at I.C.E. value 0.49 when administered subcutaneously. The essentials: as §2
For assay [16], the system named is Mus musculus. Nature of the assay: Trypanocidal Activity at I.C.E. value 0.49 when administered perorally.
In assay [17] the test system is Mus musculus. Nature of the assay: Trypanocidal Activity at I.C.E. value 0.17 when administered perorally.
Assay [18] relates to Mus musculus. Nature of the assay: Trypanocidal Activity at I.C.E. value 0.63 when administered subcutaneously. The essentials: as §1
Assay [19] has as its system Mus musculus. The experiment in a line: Trypanocidal Activity at I.C.E. value 0.24 when administered perorally.
The subject of assay [20] is Trypanosoma brucei rhodesiense. Nature of the assay: In Vitro measurement of inhibition of thymidine uptake in cell culture of Trypanosoma rhodesiense. The following applies: read-out: ID50 (the source's name). The procedure, abridged:
as §4

For assay [21], the system named is Trypanosoma brucei rhodesiense. The experiment in a line: In Vitro measurement of inhibition of leucine uptake in cell culture of Trypanosoma rhodesiense. The settings on record: read-out: ID50 (the source's name). The procedure, abridged:
as §3

Assay [22] relates to Mus musculus. Nature of the assay: Trypanocidal Activity at I.C.E. value 0.17 when administered subcutaneously.
In assay [23] the test system is Mus musculus. Nature of the assay: Trypanocidal Activity at I.C.E. value 0.79 when administered subcutaneously. The essentials: as §1
In assay [24] the test system is Mus musculus. Nature of the assay: Trypanocidal Activity at I.C.E. value 0.47 when administered subcutaneously. The essentials:
as §2

Assay [25] deals with Mus musculus. The experiment in a line: Trypanocidal Activity at I.C.E. value 0.4 when administered perorally.
Assay [26] deals with Mus musculus. The experiment in a line: Trypanocidal Activity at I.C.E. value 0.06 when administered perorally.
Assay [27] concerns Mus musculus. Nature of the assay: Trypanocidal Activity at I.C.E. value 0.24 when administered subcutaneously. The essentials:
as §2

For assay [28], the system named is Mus musculus. The experiment in a line: Trypanocidal Activity at I.C.E. value 0.48 when administered subcutaneously. The essentials:
as §2

Assay [29] relates to Mus musculus. Nature of the assay: Trypanocidal Activity at I.C.E. value 0.47 when administered perorally.
Assay [30] deals with Mus musculus. Nature of the assay: Trypanocidal Activity at I.C.E. value 0.36 when administered subcutaneously.

Regarding `C[n+]1c(/C=C/c2ccc(/C=N/NC(=N)N3CCCC3)cc2)cn2ccccc21.Cc1ccc(S(=O)(=O)O)cc1.Cc1ccc(S(=O)(=O)[O-])cc1`, the CD50 in assay [1] came out at 0.8 mg/kg.
`Br.C[n+]1c(COc2ccc(/C=N/NC3=NCCN3)cc2)cn2ccccc21.[Br-]`: the CD50 in [2] was found to be 6.6 mg/kg; in assay [3], 0.8 mg/kg.
The compound `Br.Cc1ccc2n(c1)cc(/C=C/c1ccc(/C=N/NC3=NCCCN3)cc1)[n+]2C.[Br-]` yielded a CD50 in assay [4] of 1.6 mg/kg.
As to `Br.CC/N=C(\NCC)N/N=C/c1ccc(-c2cn3ccccc3[n+]2C)cc1.[Br-]`, the CD50 in [5] came to 1.6 mg/kg; in [6] it was 53 mg/kg.
`Br.Cc1cccc2n1cc(/C=C/c1ccc(/C=N/NC3=NCCCN3)cc1)[n+]2C.[Br-]` displayed a CD50 in assay [7] of 0.4 mg/kg.
`Br.CCNC(=N)N/N=C/c1ccc(-c2cn3cc(C)ccc3[n+]2C)cc1.[Br-]`: the CD50 in assay [8] is 26 mg/kg; in [9], 0.4 mg/kg.
Take `Br.CNC(=N)N/N=C/c1ccc(-c2cn3ccccc3[n+]2C)cc1.[Br-]`: the IC50 in assay [10] stood at 0.7 µg/mL; in assay [11], 0.5 µg/mL. For the same compound, the CD50 in assay [4] turned out to be 0.8 mg/kg.
With `Br.Cn1cc[n+](C)c1/C=C/c1ccc(/C=N/NC2=NCCCN2)cc1.[Br-]`, the results for the CD50 in assay [12] and in assay [13] were 6.6 mg/kg and 0.8 mg/kg, respectively.
Take `Br.Cc1cccc2n1cc(COc1ccc(/C=N/NC(=N)N)cc1)[n+]2C.[Br-]`: the results for the CD50 in [14] and in assay [15] were 13 mg/kg and 0.8 mg/kg, respectively.
On to `Br.CCNC(=N)N/N=C/c1ccc(OCc2n(C)c3ccccc3[n+]2C)cc1.[Br-]`, for which, in [3], the CD50 came to 1.6 mg/kg.
As to `Br.Cc1cccc2n1cc(COc1ccc(/C=N/NC(=N)NO)cc1)[n+]2C.[Br-]`, the CD50 amounted to 0.8 mg/kg in [1] and 13 mg/kg in assay [16].
For the compound `CCCCSc1ccc2n(c1)cc(-c1ccc(/C=N/NC(=N)N3CCCC3)cc1)[n+]2C.Cc1ccc(S(=O)(=O)O)cc1.Cc1ccc(S(=O)(=O)[O-])cc1`, the CD50 in [17] was 212 mg/kg; in [18], 3.3 mg/kg.
In the case of `CC(=O)Nc1ccc(-c2cn3ccccc3[n+]2C)cc1.[I-]`, the CD50 in assay [19] amounted to 106 mg/kg; in assay [22], 212 mg/kg. The IC50 in assay [20] and in [21] was over 10 µg/mL in each case.
Compound `CC(=O)Nc1ccc2n(c1)cc(-c1ccc(/C=N/NC(=N)N)cc1)[n+]2C.Cc1ccc(S(=O)(=O)O)cc1.Cc1ccc(S(=O)(=O)[O-])cc1` yielded a CD50 in assay [23] of 0.4 mg/kg. For the same compound, the IC50 is 1.5 µg/mL in assay [20] and over 10 µg/mL in assay [21].
In the case of `C[n+]1ccc(COc2ccc(/C=N/NC(=N)N3CCCC3)cc2)cc1.Cc1ccc(S(=O)(=O)O)cc1.Cc1ccc(S(=O)(=O)[O-])cc1`, the CD50 in [24] was 0.8 mg/kg; in assay [25], 424 mg/kg. The IC50 in assay [20] stood at 9.3 µg/mL; in assay [21] it was 13.6 µg/mL.
In the case of `Cc1ccc(S(=O)(=O)O)cc1.Cc1ccc(S(=O)(=O)[O-])cc1.Cc1ccc2n(c1)cc(-c1ccc(/C=C/C=N/NC(=N)N)cc1)[n+]2C`, the CD50 turned out to be 424 mg/kg in assay [26] and 106 mg/kg in assay [27].
With `Br.C[n+]1cccc(COc2ccc(/C=N/NC(=N)N3CCCC3)cc2)c1.[Br-]`, the results for the CD50 in assay [24] and in assay [25] were 0.8 mg/kg and 26 mg/kg, respectively. The IC50 in assay [20] was determined as 0.3 µg/mL; in assay [21], 0.8 µg/mL.
In the case of `Br.Cc1ccn2cc(-c3ccc(/C=N/NC(=N)N4CCCC4)cc3)[n+](C)c2c1.[Br-]`, the CD50 in [28] came out at 0.1 mg/kg; in assay [29], 13 mg/kg.
Turning to `Br.C[n+]1c(COc2ccc(/C=N/NC(=N)N3CCCC3)cc2)cn2ccccc21.[Br-]`, the results for the CD50 in [29] and in [30] were 26 mg/kg and 0.8 mg/kg, respectively.
As for `Br.CCCCSc1ccc2n(c1)cc(-c1ccc(/C=N/NC(=N)NO)cc1)[n+]2C.[Br-]`, the CD50 in [7] was 0.8 mg/kg; in assay [6], 26 mg/kg.
